Data set [1] can be described thus: Antifungal activity against Rhizopus microsporus FMR 3542 by broth microdilution method. It is filed as functional. The gist of the method:
(§1)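 CLSI broth microdilution reference method for molds, run on clinical R. microsporus isolates. Isolates were stored at −80°C and subcultured on potato dextrose agar at 35°C before testing. Breakpoints: intermediate 2 μg/ml, resistant ≥4 μg/ml.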

Data set [2] can be described thus: Antifungal activity against Rhizopus microsporus UTHSC R-3466 by broth microdilution method. In kind it is functional. The method in brief:
as §1

The nature of data set [3]: Antifungal activity against Rhizopus microsporus CBS 102277 by broth microdilution method. It is filed as functional. The method in brief:
as §1

Data set [4] in a line: Antifungal activity against Rhizopus microsporus UTHSC 01-983 by broth microdilution method. In kind it is functional. The method in brief: as §1
Data set [5] can be described thus: Antifungal activity against Rhizopus microsporus IHEM 5234 by broth microdilution method. In kind it is functional. The gist of the method: as §1
Data set [6] is described as follows: Antifungal activity against Rhizopus microsporus IHEM 13267 by broth microdilution method. In kind it is functional. The gist of the method:
(§2)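 Clinical isolates kept at −80°C and subcultured on potato dextrose agar at 35°C before testing. MICs were determined by broth microdilution following the CLSI reference guidelines for filamentous fungi (molds), as part of a 15-strain panel tested against seven antifungal agents.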

Data set [7] in a line: Drug level in serum of OF1 mouse infected with Rhizopus microsporus UTHSC 01-983 at 40 mg/kg, po QD for 5 days measured after 3 hrs post last dose. In kind it is ADME, organism-based. Also noted: dose 40 mg/kg, route oral. The note with it: read-out: Drug uptake. The gist of the method: (§3)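 Immunosuppressed OF1 mice were infected i.v. (5 per group) and dosed orally at 40 mg/kg once daily or 20 mg/kg twice daily for 5 days. Sera were taken 3 h and 24 h after the last dose. Drug was measured by agar bioassay with Candida parapsilosis ATCC 22019 in yeast nitrogen broth, against standards of 0.125–10 μg/ml. Samples were run in duplicate, and the mean of four zone readings was read from the standard curve.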

The test system of data set [8] is Rhizopus microsporus. Briefly: Antifungal activity against Rhizopus microsporus IHEM 4770 infected in OF1 mouse assessed as reduction in fungal load in brain at 20 mg/kg, QD for 5 days. In kind it is functional, organism-based. On the set-up: dose 20 mg/kg.
For data set [9], the system named is Rhizopus microsporus. In words: Antifungal activity against Rhizopus microsporus UTHSC R-3466 infected in OF1 mouse assessed as reduction in fungal load in kidney at 20 mg/kg, QD for 5 days. It is filed as functional, organism-based. On the set-up: dose 20 mg/kg.
The nature of data set [10]: Drug level in serum of OF1 mouse infected with Rhizopus microsporus UTHSC 01-983 at 40 mg/kg, po QD for 5 days measured after 24 hrs post last dose. It is filed as ADME, organism-based. Also noted: dose 40 mg/kg, route oral. To be noted: read-out: Drug uptake. The gist of the method:
as §3

A short description of data set [11]: Drug level in serum of OF1 mouse infected with Rhizopus microsporus UTHSC 01-983 at 20 mg/kg, po BID for 5 days measured after 3 hrs post last dose. It is filed as ADME, organism-based. Also noted: dose 20 mg/kg, route oral. To be noted: read-out: Drug uptake. The gist of the method: as §3
Data set [12] in a line: Antifungal activity against Rhizopus microsporus IHEM 9503 by broth microdilution method. It is filed as functional. The gist of the method:
as §2

Data set [13] in a line: Antifungal activity against Rhizopus microsporus IHEM 10123 by broth microdilution method. It is filed as functional. The gist of the method: as §2
Data set [14] in a line: Antifungal activity against Rhizopus microsporus IHEM 4770 by broth microdilution method. It is filed as functional. The method in brief: as §2
Data set [15] is described as follows: Antifungal activity against Rhizopus microsporus UTHSC 03-1802 by broth microdilution method. In kind it is functional. The gist of the method:
as §2

Data set [16] is described as follows: Antifungal activity against Rhizopus microsporus UTHSC 07-371 by broth microdilution method. It is filed as functional. The gist of the method:
as §2

Data set [17] is described as follows: Drug level in serum of OF1 mouse infected with Rhizopus microsporus FMR 3542 at 40 mg/kg, po QD measured after 3 hrs post last dose. It is filed as ADME, organism-based. On the set-up: dose 40 mg/kg, route oral. To be noted: read-out: Drug uptake. The gist of the method: as §3
Data set [18] concerns Rhizopus microsporus. In words: Antifungal activity against Rhizopus microsporus IHEM 4770 infected in OF1 mouse assessed as reduction in fungal load in brain at 40 mg/kg, QD for 5 days. It is filed as functional, organism-based. On the set-up: dose 40 mg/kg. The method in brief:
(§4)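 Male OF1 mice (30 g) were immunosuppressed 1 day before infection with cyclophosphamide 200 mg/kg i.p. plus 5-fluorouracil 150 mg/kg i.v., then given 2 × 10^3 CFU i.v. (IHEM 4770: 1 × 10^4 CFU). Oral dosing was 40 mg/kg once daily or 20 mg/kg twice daily, starting 24 h post-challenge; ceftazidime s.c. was given on days 1–7. […], 10 mice per group were killed, and brain and kidney homogenates were plated on PDA (18–24 h, 35°C) for CFU.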

Data set [19] in a line: Antifungal activity against Rhizopus microsporus UTHSC 04-3294 by broth microdilution method. It is filed as functional. The gist of the method:
as §2

The nature of data set [20]: Drug level in serum of OF1 mouse infected with Rhizopus microsporus UTHSC 01-983 at 20 mg/kg, po BID for 5 days measured after 24 hrs post last dose. In kind it is ADME, organism-based. Also noted: dose 20 mg/kg, route oral. To be noted: read-out: Drug uptake. The gist of the method:
as §3

Data set [21] can be described thus: Antifungal activity against Rhizopus microsporus IHEM 13311 by broth microdilution method. It is filed as functional. The gist of the method:
as §2

A short description of data set [22]: Drug level in serum of OF1 mouse infected with Rhizopus microsporus FMR 3542 at 40 mg/kg, po QD measured after 24 hrs post last dose. In kind it is ADME, organism-based. Also noted: dose 40 mg/kg, route oral. To be noted: read-out: Drug uptake. The method in brief: as §3
Data set [23] deals with Rhizopus microsporus. Briefly: Antifungal activity against Rhizopus microsporus FMR 3542 infected in OF1 mouse assessed as reduction in fungal load in brain at 40 mg/kg, QD for 5 days. It is filed as functional, organism-based. On the set-up: dose 40 mg/kg. The gist of the method: as §4
Data set [24] in a line: Drug level in serum of OF1 mouse infected with Rhizopus microsporus FMR 3542 at 20 mg/kg, po BID for 5 days measured after 3 hrs post last dose. In kind it is ADME, organism-based. Also noted: dose 20 mg/kg, route oral. To be noted: read-out: Drug uptake. The gist of the method: as §3
Data set [25] can be described thus: Drug level in serum of OF1 mouse infected with Rhizopus microsporus FMR 3542 at 20 mg/kg, po BID for 5 days measured after 24 hrs post last dose. In kind it is ADME, organism-based. Also noted: dose 20 mg/kg, route oral. The note with it: read-out: Drug uptake. The gist of the method:
as §3

For data set [26], the system named is Rhizopus microsporus. In words: Antifungal activity against Rhizopus microsporus UTHSC 01-983 infected in OF1 mouse assessed as reduction in fungal load in brain at 20 mg/kg, QD for 5 days. In kind it is functional, organism-based. On the set-up: dose 20 mg/kg.
Data set [27] in a line: Antifungal activity against Rhizopus microsporus IHEM 15210 by broth microdilution method. In kind it is functional. The method in brief: as §2
A short description of data set [28]: Antifungal activity against Rhizopus microsporus IHEM 18821 by broth microdilution method. In kind it is functional. The gist of the method: as §2

In brackets after ≈: the same amount, converted by molar mass. Activity calls are given as the source filed them. The calls are words filed in the database; no cut-off is given here.

In the case of `C[C@@H](c1ncncc1F)[C@](O)(Cn1cncn1)c1ccc(F)cc1F`, the minimal inhibitory concentration (MIC) in data set [1], in data set [2], in data set [3], in [4] and in data set [5] was 4 µg/mL (≈ 11.5 µM) in each case.
As to `CC[C@@H]([C@H](C)O)n1ncn(-c2ccc(N3CCN(c4ccc(OC[C@@H]5CO[C@@](Cn6cncn6)(c6ccc(F)cc6F)C5)cc4)CC3)cc2)c1=O` [POSACONAZOLE], the MIC stood at 0.5 µg/mL (≈ 0.713 µM) in [6]; 0.5 µg/mL (≈ 0.713 µM) in data set [12]; 2 µg/mL (≈ 2.85 µM) in data set [1]; 1 µg/mL (≈ 1.43 µM) in [13]; 2 µg/mL (≈ 2.85 µM) in data set [14]; 0.25 µg/mL (≈ 0.357 µM) in data set [15]. Also, the minimal inhibitory concentration (MIC) in data set [16] was 0.25 µg/mL (≈ 0.357 µM); in [2], 0.25 µg/mL (≈ 0.357 µM); in data set [19] it was 0.25 µg/mL (≈ 0.357 µM); in data set [21], 0.5 µg/mL (≈ 0.713 µM); in data set [3], 0.5 µg/mL (≈ 0.713 µM); in data set [4], 0.25 µg/mL (≈ 0.357 µM). Also, the results for the MIC in data set [27], in [5] and in data set [28] were 0.5 µg/mL (≈ 0.713 µM), 0.25 µg/mL (≈ 0.357 µM) and 1 µg/mL (≈ 1.43 µM), respectively. The concentration at 3 h came to 5960 ng/mL in [7], 7600 ng/mL in data set [11], 5310 ng/mL in data set [17] and 8040 ng/mL in data set [24]. Further, the outcome in data set [8], in data set [9], in data set [18], in [23] and in [26] was Active. Besides, the concentration at 24 h amounted to 1050 ng/mL in [10], 2040 ng/mL in [20], 950 ng/mL in data set [22] and 2150 ng/mL in data set [25].
With `C[C@@H]1[C@H](O)[C@@H](C)/C=C/C=C/C=C/C=C/C=C/C=C/C=C/[C@H](O[C@@H]2O[C@H](C)[C@@H](O)[C@H](N)[C@@H]2O)C[C@@H]2O[C@](O)(C[C@@H](O)C[C@@H](O)[C@H](O)CC[C@@H](O)C[C@@H](O)CC(=O)O[C@H]1C)C[C@H](O)[C@H]2C(=O)O`, the minimal inhibitory concentration (MIC) stood at 0.5 µg/mL (≈ 0.541 µM) in [6]; 0.5 µg/mL (≈ 0.541 µM) in [12]; 0.5 µg/mL (≈ 0.541 µM) in [1]; 0.5 µg/mL (≈ 0.541 µM) in data set [13]; 0.5 µg/mL (≈ 0.541 µM) in data set [14]; 1 µg/mL (≈ 1.08 µM) in data set [15]. The minimal inhibitory concentration (MIC) in data set [16] amounted to 1 µg/mL (≈ 1.08 µM); in data set [2], 0.5 µg/mL (≈ 0.541 µM); in [19] it was 1 µg/mL (≈ 1.08 µM); in data set [21], 0.5 µg/mL (≈ 0.541 µM); in data set [3] it was 0.5 µg/mL (≈ 0.541 µM); in data set [4], 0.5 µg/mL (≈ 0.541 µM). The minimal inhibitory concentration (MIC) in data set [27], in data set [5] and in data set [28] was 0.5 µg/mL (≈ 0.541 µM) each time.
For the molecule `CCC(C)n1ncn(-c2ccc(N3CCN(c4ccc(OCC5COC(Cn6cncn6)(c6ccc(Cl)cc6Cl)O5)cc4)CC3)cc2)c1=O` (stereo not drawn), the MIC in data set [6] turned out to be 1 µg/mL (≈ 1.42 µM); in [12], 4 µg/mL (≈ 5.67 µM); in [1] it was 1 µg/mL (≈ 1.42 µM); in data set [13], 2 µg/mL (≈ 2.83 µM); in data set [14] it was 2 µg/mL (≈ 2.83 µM); in [15] it was 1 µg/mL (≈ 1.42 µM). Further, the MIC in [16], in data set [2], in data set [19], in data set [21], in data set [3] and in data set [4] was 1 µg/mL (≈ 1.42 µM) throughout. Also, the minimal inhibitory concentration (MIC) in [27] was 1 µg/mL (≈ 1.42 µM); in [5], 1 µg/mL (≈ 1.42 µM); in [28] it was 2 µg/mL (≈ 2.83 µM).

The values above are taken from ChEMBL document CHEMBL1649290, “Correlation of in vitro activity, serum levels, and in vivo efficacy of posaconazole against Rhizopus microsporus in a murine disseminated infection” (Antimicrob Agents Chemother, 2009).
